# Results of several laboratories.
# Lines come from different studies, so protocols differ. pIC50: −log10 of the molar value.
# Mode: inhibitor
# ACSL4: Long-chain-fatty-acid--CoA ligase 4 (ACSL4, Homo sapiens, UniProt O60488)
# HDAC6: Protein deacetylase HDAC6 (HDAC6, Homo sapiens, UniProt Q9UBN7)
# CES1: Liver carboxylesterase 1 (CES1, Homo sapiens, UniProt P23141)
# CDK7 with cyclin H: Cyclin-dependent kinase 7, with cyclin H (CDK7, Homo sapiens, UniProt P50613)
Structure (SMILES),target,observed,method,pIC50
CN(CCCOc1ccc(CC2SC(=O)NC2=O)cc1)c1ccccc1 (stereo not shown),ACSL4,enzyme activity,,6.22
COc1ccc(Nc2ncnc3c2ncn3Cc2ccc(C(=O)NO)cc2)cc1,HDAC6,enzyme activity,fluorescence,> 8.70
O=C1CCC(N2C(=O)c3cccc(NCC(=O)OCCCCc4cn(CCCCCCN5CCc6c(c7ccccc7n6Cc6ccc(C(=O)NO)cc6)C5)nn4)c3C2=O)C(=O)N1 (stereo not shown),HDAC6,enzyme activity,fluorescence,7.33
CCc1ccc(CCOc2ccc(CC3SC(=O)NC3=O)cc2)nc1 (stereo not shown),ACSL4,enzyme activity,,5.19
CCc1oc2ccccc2c1C(=O)c1cc(Br)c(O)c(Br)c1,"Solute carrier organic anion transporter family member 2B1 (SLCO2B1, Homo sapiens, UniProt O94956)",transporter uptake,radiometric,6.68
O=C(/C=C/c1ccc(O)c(O)c1)O[C@H]1[C@H](O)[C@@H](O)[C@H](OCCc2ccc(O)c(O)c2)O[C@@H]1CO,"3-hydroxy-3-methylglutaryl-coenzyme A reductase (HMGCR, Homo sapiens, UniProt P04035)",enzyme activity,absorbance,4.13
CN1C(=O)SC(Cc2ccc(OCCN(C)c3ccccn3)cc2)C1=O (stereo not shown),ACSL4,enzyme activity,,5.35
COC(=O)c1cc(OC)c2c(c1-c1c(C(=O)OC)cc(OC)c3c1OCO3)OCO2,CES1,enzyme activity,,4.94
CNS(=O)(=O)c1ccc(Nc2ncc3cc(Cl)c(=O)n(C4CCCC4)c3n2)c(C)c1,CDK7 with cyclin H,enzyme activity,radiometric,5.80
CCC(CC)COC(=O)[C@H](C)N[P@](=O)(OC[C@H]1O[C@@](C#N)(c2ccc3c(N)ncnn23)[C@H](O)[C@@H]1O)Oc1ccccc1,CES1,enzyme activity,absorbance,4.44
COC(=O)CCCc1ccc(OCCN(C)c2ccccc2)cc1,ACSL4,enzyme activity,,< 4.30
CNS(=O)(=O)c1ccc(Nc2ncc(C(F)(F)F)c(N3CCC[C@](C)(O)C3)n2)c(C)c1,CDK7 with cyclin H,enzyme activity,radiometric,5.79
COC(=O)/C=C/c1ccc(OCCN(C)C(=O)c2ccc(C3(C(F)(F)F)N=N3)cc2)cc1,ACSL4,enzyme activity,,4.61
COc1ccc(N(Cc2nc(-c3ccc(F)cc3)cs2)C(=O)CCCCCC(=O)NO)cc1,HDAC6,enzyme activity,,8.46
CN(CCOc1cccc(CC2SC(=O)NC2=O)c1)c1ccccc1 (stereo not shown),ACSL4,enzyme activity,,5.00
O=C(NO)c1ccc(Cn2cnc3c(Nc4cccc([N+](=O)[O-])c4)ncnc32)cc1,HDAC6,enzyme activity,fluorescence,> 8.70
COc1ccc(N(Cc2csc(-c3ccc(C)cc3)n2)C(=O)CCCCCC(=O)NO)cc1,HDAC6,enzyme activity,,8.60
O=C(CNc1cccc2c1C(=O)N(C1CCC(=O)NC1=O)C2=O)NCCCCCCN1CCc2c(c3ccccc3n2Cc2ccc(C(=O)NO)cc2)C1 (stereo not shown),HDAC6,enzyme activity,fluorescence,7.40
CN(C)C(=O)c1cc2cnc(Nc3ccc(-c4ccc5c(=O)cc(N6CCOCC6)oc5c4)cc3)nc2n1C1CCCC1,CDK7 with cyclin H,enzyme activity,,< 5.00
COC(=O)/C=C/c1ccc(OCCN(C)C(=O)c2ccccc2)cc1,ACSL4,enzyme activity,,6.42
Cc1cc(O)c(-c2ccc([C@@H](C)CN(C)C)cc2)c2c1[nH]c(=O)c1sccc12,CDK7 with cyclin H,enzyme activity,,< 6.00
CNS(=O)(=O)c1ccc(Nc2ncc(C(F)(F)F)c(N3CCC(C)(O)CC3)n2)c(C)c1,CDK7 with cyclin H,enzyme activity,radiometric,5.71
CN(CCCCCCNC(=O)CNc1cccc2c1C(=O)N(C1CCC(=O)NC1=O)C2=O)Cc1cn(Cc2ccc(C(=O)NO)cc2)c2ccccc12 (stereo not shown),HDAC6,enzyme activity,fluorescence,7.59
COC(=O)CCc1ccc(OCCN(C)c2ccccc2)cc1,ACSL4,enzyme activity,,5.07
CNS(=O)(=O)c1ccc(Nc2ncc(C(F)(F)F)c([C@H]3CC[C@@](C)(O)CC3)n2)c(C)c1,CDK7 with cyclin H,enzyme activity,radiometric,5.14
